Measurements as given in ChEMBL document CHEMBL1926614, “Substituted thiazoles V. synthesis and antitumor activity of novel thiazolo[2,3-b]quinazoline and pyrido[4,3-d]thiazolo[3,2-a]pyrimidine analogues” (2012).

What was measured:
Format in all cases: functional
HCT-15 = assay: Growth inhibition of human HCT15 cells at 10 uM after 48 hrs by coulter counting; details: HCT-15, 48 h, read-out: GI
How it was run: (§1)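 Single-dose primary screen across the full NCI 60-cell-line panel. Stocks were made in DMSO and diluted in PBS to a final DMSO below 1%. Cultures at 6 × 10⁴ cells/ml were run in duplicate wells alongside PBS/DMSO vehicle controls at 37 °C in humidified 5% CO₂. Data were expressed as percent growth of treated cells.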

UACC-257 = assay: Growth inhibition of human UACC257 cells at 10 uM after 48 hrs by coulter counting; details: UACC-257, 48 h, read-out: GI
How it was run: (§2)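 Single-dose screen in the NCI 60 human tumor cell line panel (nine subpanels). Compounds dissolved in DMSO and diluted in phosphate buffered saline, keeping final DMSO below 1%. Added in duplicate wells to cells at 6 × 10⁴ cells/ml. Controls held PBS and DMSO at matching dilutions. Incubated at 37 °C, humidified, 5% CO₂. Reported as percent growth of treated cells.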

UACC-62 = assay: Growth inhibition of human UACC62 cells at 10 uM after 48 hrs by coulter counting; details: UACC-62, 48 h, read-out: GI; how it was run: as §2
CCRF-CEM = assay: Growth inhibition of human CCRF-CEM cells at 10 uM after 48 hrs by coulter counting; details: read-out: GI; how it was run: as §1
HL-60(TB) = assay: Growth inhibition of human HL-60(TB) cells at 10 uM after 48 hrs by coulter counting; details: HL-60, 48 h, read-out: GI
How it was run: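 Test compound was dissolved in DMSO and diluted in phosphate-buffered saline to a final DMSO level below 1%. Dilutions were plated in duplicate with cell culture at 6 × 10⁴ cells/ml. Vehicle controls held PBS and DMSO at matching dilutions. Incubation was at 37 °C, humidified, under 5% CO₂. Data were reported as percent growth of treated cells.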

K562 = assay: Growth inhibition of human K562 cells at 10 uM after 48 hrs by coulter counting; details: K562, 48 h, read-out: GI; how it was run: as §1
MOLT-4 = assay: Growth inhibition of human MOLT4 cells at 10 uM after 48 hrs by coulter counting; details: MOLT-4, 48 h, read-out: GI; how it was run: as §1
RPMI-8226 = assay: Growth inhibition of human RPMI8226 cells at 10 uM after 48 hrs by coulter counting; details: RPMI-8226, 48 h, read-out: GI; how it was run: as §1
A549 = assay: Growth inhibition of human A549 cells at 10 uM after 48 hrs by coulter counting; details: A549, 48 h, read-out: GI; how it was run: as §1
EKVX = assay: Growth inhibition of human EKVX cells at 10 uM after 48 hrs by coulter counting; details: read-out: GI; how it was run: as §1
HOP-62 = assay: Growth inhibition of human HOP62 cells at 10 uM after 48 hrs by coulter counting; details: HOP-62, 48 h, read-out: GI; how it was run: as §1
NCI-H226 = assay: Growth inhibition of human NCI-H226 cells at 10 uM after 48 hrs by coulter counting; details: NCI-H226, 48 h, read-out: GI; how it was run: as §1
NCI-H23 = assay: Growth inhibition of human NCI-H23 cells at 10 uM after 48 hrs by coulter counting; details: NCI-H23, 48 h, read-out: GI; how it was run: as §1
[1] = Growth inhibition of human NCI-322M cells at 10 uM after 48 hrs by coulter counting; details: read-out: GI; how it was run: as §1
NCI-H460 = assay: Growth inhibition of human NCI-H460 cells at 10 uM after 48 hrs by coulter counting; details: NCI-H460, 48 h, read-out: GI; how it was run: as §1
NCI-H522 = assay: Growth inhibition of human NCI-H522 cells at 10 uM after 48 hrs by coulter counting; details: NCI-H522, 48 h, read-out: GI; how it was run: as §1
HCT-116 = assay: Growth inhibition of human HCT116 cells at 10 uM after 48 hrs by coulter counting; details: HCT-116, 48 h, read-out: GI; how it was run: as §1
HT-29 = assay: Growth inhibition of human HT-29 cells at 10 uM after 48 hrs by coulter counting; details: HT-29, 48 h, read-out: GI; how it was run: as §1
KM12 = assay: Growth inhibition of human KM12 cells at 10 uM after 48 hrs by coulter counting; details: KM12, 48 h, read-out: GI; how it was run: as §1
SF-268 = assay: Growth inhibition of human SF268 cells at 10 uM after 48 hrs by coulter counting; details: SF-268, 48 h, read-out: GI; how it was run: as §1
SF-295 = assay: Growth inhibition of human SF295 cells at 10 uM after 48 hrs by coulter counting; details: SF-295, 48 h, read-out: GI; how it was run: as §1
SNB-19 = assay: Growth inhibition of human SNB19 cells at 10 uM after 48 hrs by coulter counting; details: SNB-19, 48 h, read-out: GI; how it was run: as §1
SNB-75 = assay: Growth inhibition of human SNB75 cells at 10 uM after 48 hrs by coulter counting; details: SNB-75, 48 h, read-out: GI; how it was run: as §1
U-251 = assay: Growth inhibition of human U251 cells at 10 uM after 48 hrs by coulter counting; details: U-251, 48 h, read-out: GI; how it was run: as §2
LOX IMVI = assay: Growth inhibition of human LOXIMVI cells at 10 uM after 48 hrs by coulter counting; details: read-out: GI; how it was run: as §1
M14 = assay: Growth inhibition of human M14 cells at 10 uM after 48 hrs by coulter counting; details: M14, 48 h, read-out: GI; how it was run: as §1
MDA-MB-435 = assay: Growth inhibition of human MDA-MB-435 cells at 10 uM after 48 hrs by coulter counting; details: MDA-MB-435, 48 h, read-out: GI; how it was run: as §1
SK-MEL-2 = assay: Growth inhibition of human SK-MEL-2 cells at 10 uM after 48 hrs by coulter counting; details: SK-MEL-2, 48 h, read-out: GI; how it was run: as §1
SK-MEL-28 = assay: Growth inhibition of human SK-MEL-28 cells at 10 uM after 48 hrs by coulter counting; details: SK-MEL-28, 48 h, read-out: GI; how it was run: as §1
SK-MEL-5 = assay: Growth inhibition of human SK-MEL-5 cells at 10 uM after 48 hrs by coulter counting; details: SK-MEL-5, 48 h, read-out: GI; how it was run: as §1
NCI/ADR-RES = assay: Growth inhibition of human NCI/ADR-RES cells at 10 uM after 48 hrs by coulter counting; details: read-out: GI; how it was run: as §1
A498 = assay: Growth inhibition of human A498 cells at 10 uM after 48 hrs by coulter counting; details: A498, 48 h, read-out: GI; how it was run: as §1
ACHN = assay: Growth inhibition of human ACHN cells at 10 uM after 48 hrs by coulter counting; details: read-out: GI; how it was run: as §1
CAKI-1 = assay: Growth inhibition of human Caki1 cells at 10 uM after 48 hrs by coulter counting; details: CAKI-1, 48 h, read-out: GI; how it was run: as §1
UO-31 = assay: Growth inhibition of human UO31 cells at 10 uM after 48 hrs by coulter counting; details: UO-31, 48 h, read-out: GI; how it was run: as §2
DU-145 = assay: Growth inhibition of human DU145 cells at 10 uM after 48 hrs by coulter counting; details: DU-145, 48 h, read-out: GI; how it was run: as §1
MCF7 = assay: Growth inhibition of human MCF7 cells at 10 uM after 48 hrs by coulter counting; details: MCF7, 48 h, read-out: GI; how it was run: as §1
BT-549 = assay: Growth inhibition of human BT549 cells at 10 uM after 48 hrs by coulter counting; details: BT-549, 48 h, read-out: GI; how it was run: as §1
T47D = assay: Growth inhibition of human T47D cells at 10 uM after 48 hrs by coulter counting; details: read-out: GI; how it was run: as §2
OVCAR-8 = assay: Growth inhibition of human OVCAR8 cells at 10 uM after 48 hrs by coulter counting; details: OVCAR-8, 48 h, read-out: GI; how it was run: as §1
786-0 = assay: Growth inhibition of human 786-0 cells at 10 uM after 48 hrs by coulter counting; details: 786-0, 48 h, read-out: GI; how it was run: as §1
SN12C = assay: Growth inhibition of human SN12C cells at 10 uM after 48 hrs by coulter counting; details: read-out: GI; how it was run: as §1
TK-10 = assay: Growth inhibition of human TK10 cells at 10 uM after 48 hrs by coulter counting; details: TK-10, 48 h, read-out: GI; how it was run: as §2

Measured: inhibition of growth at 10 µM

CCN1CC2=C(N=C3SC=CN3C2c2cccs2)/C(=C/c2cccs2)C1 (stereo unspecified)
26.2%: UO-31
11.4%: T47D
21.6%: A498
14.2%: SNB-75
> 10%: all other assays above

CCN1CC2=C(N=C3SC=C(C)N3C2c2ccc(OC)cc2)/C(=C/c2ccc(OC)cc2)C1 (stereo unspecified)
35.5%: UO-31
12.5%: SNB-75
> 10%: all other assays above
